pIC50: −log10 of the molar value. One block for each compound: values may come before it. Active and inactive are the calls of the source. The calls are words filed in the database; no cut-off is given here.
Key:
[1] = biological target: T1, Poly [ADP-ribose] polymerase 1 (Homo sapiens, UniProt P09874); conditions: dose 10.0 nM
[2] = biological target: T2, Phosphatidylinositol 4,5-bisphosphate 3-kinase catalytic subunit alpha isoform (Homo sapiens, UniProt P42336); assay: Inhibition of PI3Kalpha (unknown origin) at 100 nM relative to control
T2 sequence (P42336 whole entry, canonical isoform): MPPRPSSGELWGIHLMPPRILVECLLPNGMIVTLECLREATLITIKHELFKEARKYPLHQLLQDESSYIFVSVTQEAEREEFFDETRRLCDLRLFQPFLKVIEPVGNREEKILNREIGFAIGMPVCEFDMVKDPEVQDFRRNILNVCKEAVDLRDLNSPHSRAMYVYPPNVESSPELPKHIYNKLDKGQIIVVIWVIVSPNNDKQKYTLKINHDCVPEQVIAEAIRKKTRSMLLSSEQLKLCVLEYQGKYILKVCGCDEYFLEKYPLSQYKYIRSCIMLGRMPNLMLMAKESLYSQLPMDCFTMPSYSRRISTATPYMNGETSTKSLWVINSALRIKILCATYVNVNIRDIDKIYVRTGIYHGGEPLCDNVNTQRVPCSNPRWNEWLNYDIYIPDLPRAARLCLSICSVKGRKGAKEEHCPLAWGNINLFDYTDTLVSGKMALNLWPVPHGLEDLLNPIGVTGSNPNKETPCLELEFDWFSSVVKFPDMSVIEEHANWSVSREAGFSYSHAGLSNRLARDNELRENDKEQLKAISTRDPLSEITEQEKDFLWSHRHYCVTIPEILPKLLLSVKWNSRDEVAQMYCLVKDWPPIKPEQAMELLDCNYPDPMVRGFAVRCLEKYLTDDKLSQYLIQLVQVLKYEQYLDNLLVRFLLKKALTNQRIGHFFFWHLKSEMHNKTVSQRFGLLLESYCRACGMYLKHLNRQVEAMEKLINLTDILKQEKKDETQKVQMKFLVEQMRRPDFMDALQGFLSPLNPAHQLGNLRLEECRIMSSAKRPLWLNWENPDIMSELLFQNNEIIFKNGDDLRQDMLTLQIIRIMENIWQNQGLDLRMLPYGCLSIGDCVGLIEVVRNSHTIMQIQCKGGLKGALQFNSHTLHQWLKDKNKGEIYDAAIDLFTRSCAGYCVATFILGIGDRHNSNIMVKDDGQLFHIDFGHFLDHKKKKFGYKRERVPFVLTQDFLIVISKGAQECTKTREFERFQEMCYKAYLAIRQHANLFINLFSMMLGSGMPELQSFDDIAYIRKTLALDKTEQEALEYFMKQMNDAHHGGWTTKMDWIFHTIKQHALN

[3] = Solubility of compound at pH 7; assay type: physicochemical; conditions: buffer
MDA-MB-468 [4] = assay: Induction of apoptosis in human MDA-MB-468 cells assessed as viable cells at 1 uM measured after 72 hrs by Annexin V-FITC/propidium iodide staining based flow cytometry (reference value: 95.2%); assay type: functional; conditions: read-out: Activity
MDA-MB-468 [5] = assay: Inhibition of PARP1/PI3Kalpha in human MDA-MB-468 cells assessed as down regulation of BRCA2 mRNA expression at 1 uM by RT-PCR analysis
MDA-MB-468 [6] = assay: Induction of apoptosis in human MDA-MB-468 cells assessed as early apoptotic cells at 1 uM measured after 72 hrs by Annexin V-FITC/propidium iodide staining based flow cytometry (reference value: 3.88%); assay type: functional
MDA-MB-468 [7] = assay: Induction of apoptosis in human MDA-MB-468 cells assessed as necrotic cells at 1 uM measured after 72 hrs by Annexin V-FITC/propidium iodide staining based flow cytometry (reference value: 0.13%); assay type: functional
MDA-MB-468 [8] = assay: Induction of apoptosis in human MDA-MB-468 cells assessed as late apoptotic cells at 1 uM measured after 72 hrs by Annexin V-FITC/propidium iodide staining based flow cytometry (reference value: 0.78%); assay type: functional
MDA-MB-468 [9] = assay: Inhibition of PARP1/PI3Kalpha in human MDA-MB-468 cells assessed as down regulation of BRCA1 mRNA expression at 1 uM by RT-PCR analysis
MDA-MB-468 [10] = assay: Antitumor activity against human MDA-MB-468 cells xenografted in BALB/c mouse assessed as tumor growth inhibition at 27.5 mg/kg, ip administered every two days for 34 days relative to control; conditions: MDA-MB-468, ip, 816 h, read-out: TGI
[11] = biological target: T1, Poly [ADP-ribose] polymerase 1; assay: Inhibition of PARP1 (unknown origin)
Summary of the method: (§1)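 PARP-1 and PI3Kα enzyme inhibition. IC50 taken from dose-response curves and given as mean ± SD of three independent experiments.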

[12] = biological target: T2, Phosphatidylinositol 4,5-bisphosphate 3-kinase catalytic subunit alpha isoform; assay: Inhibition of PI3Kalpha (unknown origin)
Summary of the method: as §1

MDA-MB-468 [13] = assay: Antiproliferative activity against human MDA-MB-468 cells measured after 7 days by Celltiter-glo assay; assay type: functional, cell-based; conditions: MDA-MB-468, 168 h
Summary of the method: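 MDA-MB-468 cells grown in RPMI1640 with 10% FBS at 37 °C, 5% CO2. Seeded the day before dosing, grown 12 h, then exposed to a range of concentrations for 7 days. Viability read by CellTiter-Glo luminescence after 10 min at room temperature. Inhibition % = (1 − (RLU cpd − blank)/(RLU DMSO − blank)) × 100. IC50 from nonlinear regression of normalized dose-response.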

[14] = Solubility of compound; assay type: physicochemical
MDA-MB-468 [15] = assay: Induction of apoptosis in human MDA-MB-468 cells assessed as viable cells at 2 uM measured after 72 hrs by Annexin V-FITC/propidium iodide staining based flow cytometry (reference value: 95.2%); assay type: functional; conditions: read-out: Activity
MDA-MB-468 [16] = assay: Induction of apoptosis in human MDA-MB-468 cells assessed as early apoptotic cells at 2 uM measured after 72 hrs by Annexin V-FITC/propidium iodide staining based flow cytometry (reference value: 3.88%); assay type: functional
MDA-MB-468 [17] = assay: Induction of apoptosis in human MDA-MB-468 cells assessed as necrotic cells at 2 uM measured after 72 hrs by Annexin V-FITC/propidium iodide staining based flow cytometry (reference value: 0.13%); assay type: functional
MDA-MB-468 [18] = assay: Inhibition of PARP1/PI3Kalpha in human MDA-MB-468 cells assessed as down regulation of BRCA1 mRNA expression at 2 uM by RT-PCR analysis
MDA-MB-468 [19] = assay: Antitumor activity against human MDA-MB-468 cells xenografted in BALB/c mouse assessed as tumor growth inhibition at 50 mg/kg, ip administered every two days for 34 days relative to control; conditions: MDA-MB-468, ip, 816 h, read-out: TGI
MDA-MB-468 [20] = assay: Inhibition of PARP1/PI3Kalpha in human MDA-MB-468 cells assessed as down regulation of BRCA2 mRNA expression at 2 uM by RT-PCR analysis

T1 sequence (P09874 whole entry, canonical isoform): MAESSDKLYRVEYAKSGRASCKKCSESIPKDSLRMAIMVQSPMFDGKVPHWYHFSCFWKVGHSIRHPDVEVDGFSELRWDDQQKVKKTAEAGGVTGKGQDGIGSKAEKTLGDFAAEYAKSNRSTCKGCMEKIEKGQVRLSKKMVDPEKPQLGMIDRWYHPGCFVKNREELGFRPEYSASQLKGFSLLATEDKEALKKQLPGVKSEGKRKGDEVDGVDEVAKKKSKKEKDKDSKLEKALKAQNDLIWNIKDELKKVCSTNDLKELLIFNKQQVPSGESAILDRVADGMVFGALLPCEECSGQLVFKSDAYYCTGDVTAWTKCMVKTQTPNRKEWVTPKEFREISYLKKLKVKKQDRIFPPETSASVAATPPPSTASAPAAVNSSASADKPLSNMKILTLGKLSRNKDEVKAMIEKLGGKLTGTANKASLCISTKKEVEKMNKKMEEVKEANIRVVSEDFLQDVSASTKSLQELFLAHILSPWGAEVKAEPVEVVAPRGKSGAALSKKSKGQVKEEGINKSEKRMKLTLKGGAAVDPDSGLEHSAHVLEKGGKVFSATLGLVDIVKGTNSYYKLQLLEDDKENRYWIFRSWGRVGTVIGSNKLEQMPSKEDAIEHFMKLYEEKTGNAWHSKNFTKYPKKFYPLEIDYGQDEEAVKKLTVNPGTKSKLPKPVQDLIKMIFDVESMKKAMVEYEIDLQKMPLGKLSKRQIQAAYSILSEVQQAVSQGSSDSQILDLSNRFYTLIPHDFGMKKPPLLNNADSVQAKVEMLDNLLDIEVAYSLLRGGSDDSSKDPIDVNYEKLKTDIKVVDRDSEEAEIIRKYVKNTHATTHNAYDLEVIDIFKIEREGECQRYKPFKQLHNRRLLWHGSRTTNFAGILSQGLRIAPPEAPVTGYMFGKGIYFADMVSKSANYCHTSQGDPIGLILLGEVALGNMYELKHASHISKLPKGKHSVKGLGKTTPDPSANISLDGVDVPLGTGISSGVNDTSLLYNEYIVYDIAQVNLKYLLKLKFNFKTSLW

SMILES: Cl.NC(=O)c1cccc2cc(C(=O)N3CCN(c4nc(-c5cnc(NC(=O)CN6CCOCC6)cc5C(F)(F)F)nc(N5CCOCC5)n4)CC3)oc12
solubility [3]: > 10000 µg/mL

SMILES: NC(=O)c1cccc2cc(C(=O)N3CCN(c4nc(-c5ccc(N)nc5)nc(N5CCOCC5)n4)CC3)oc12
pIC50 [11]: 7.97 | inhibition [1]: 61% | pIC50 [12]: 6.93 | inhibition [2]: 79%

SMILES: NC(=O)c1cccc2cc(C(=O)N3CCN(c4nc(-c5cnc(NC(=O)CN6CCOCC6)cc5C(F)(F)F)nc(N5CCOCC5)n4)CC3)oc12
inhibition (MDA-MB-468 [5]): Active | inhibition (MDA-MB-468 [9]): Active

SMILES: NC(=O)c1cccc2cc(C(=O)N3CCN(c4cc(-n5c(C(F)F)nc6ccccc65)nc(N5CCOCC5)n4)CC3)oc12
inhibition [1]: 38% | inhibition [2]: 26%

SMILES: NC(=O)c1cccc2cc(C(=O)N3CCN(c4nc(-c5cnc(N)nc5)nc(N5CCOCC5)n4)CC3)oc12
pIC50 [11]: 8.24 | inhibition [1]: 70% | pIC50 [12]: 8.20 | solubility [14]: Insoluble | inhibition [2]: 86%

SMILES: O=C(c1cc(Cc2n[nH]c(=O)c3ccccc23)ccc1F)N1CCN(C(=O)C2CC2)CC1 [OLAPARIB]
viability at 2 µM (MDA-MB-468 [15]): 91.5% | Activity (MDA-MB-468 [16]): 6.6% | Activity (MDA-MB-468 [17]): 0.16% | inhibition (MDA-MB-468 [18]): Active | inhibition in vivo at 50 mg/kg (MDA-MB-468 [19]): 28.5% | inhibition (MDA-MB-468 [20]): Active

Further lines, with some results ahead:

inhibition [1]: 36% | inhibition [2]: 29%
SMILES: NC(=O)c1cccc2cc(C(=O)N3CCN(c4nc(N5CCOCC5)nc(-n5c(C(F)F)nc6ccccc65)n4)CC3)oc12

inhibition [2]: 82%
SMILES: Nc1cc(C(F)(F)F)c(-c2cc(N3CCOCC3)nc(N3CCOCC3)n2)cn1 [BUPARLISIB]
viability at 1 µM (MDA-MB-468 [4]): 91.9% | inhibition (MDA-MB-468 [5]): Active | Activity (MDA-MB-468 [6]): 6.13% | Activity (MDA-MB-468 [7]): 0.16% | Activity (MDA-MB-468 [8]): 1.82% | inhibition (MDA-MB-468 [9]): Active | inhibition in vivo at 27.5 mg/kg (MDA-MB-468 [10]): 33.4%

solubility [3]: < 100 µg/mL
SMILES: Cl.NC(=O)c1cccc2cc(C(=O)N3CCN(c4nc(-c5cnc(N)cc5C(F)(F)F)nc(N5CCOCC5)n4)CC3)oc12

inhibition [1]: 51% | inhibition [2]: 5%
SMILES: NC(=O)c1cccc2cc(C(=O)N3CCN(c4nc(-c5ccc(N)c(F)c5)nc(N5CCOCC5)n4)CC3)oc12

inhibition [1]: 60% | inhibition [2]: 77%
SMILES: NC(=O)c1cccc2cc(C(=O)N3CCN(c4nc(-c5cnc(N)cc5C(F)(F)F)nc(N5CCOCC5)n4)CC3)oc12 [listing 1 of 2 here]

inhibition [1]: 51% | inhibition [2]: 80%
SMILES: NC(=O)c1cccc2cc(C(=O)N3CCN(c4cc(-c5cnc(N)cc5C(F)(F)F)nc(N5CCOCC5)n4)CC3)oc12

pIC50 [11]: 8.14 | pIC50 [12]: 7.40 | pIC50 (MDA-MB-468 [13]): 5.39
SMILES: NC(=O)c1cccc2cc(C(=O)N3CCN(c4nc(-c5cnc(N)cc5C(F)(F)F)nc(N5CCOCC5)n4)CC3)oc12 [listing 2 of 2 here]

inhibition [1]: 62% | inhibition [2]: 8%
SMILES: NC(=O)c1cccc2cc(C(=O)N3CCN(c4nc(-c5ccc6[nH]ccc6c5)nc(N5CCOCC5)n4)CC3)oc12

inhibition [1]: 85% | inhibition [2]: 60%
SMILES: NC(=O)c1cccc2cc(C(=O)N3CCN(c4cc(-c5cnc(N)nc5)nc(N5CCOCC5)n4)CC3)oc12
